Activity calls are given as the source filed them. The calls are words filed in the database; no cut-off is given here.

This is an account of results in ChEMBL document CHEMBL5674869, “The Histone Methyltransferase Inhibitor A-366 Uncovers a Role for G9a/GLP in the Epigenetics of Leukemia” (PLoS One, 2015).

The target in data set [1] is T1, Histone-lysine N-methyltransferase EHMT2 (Homo sapiens) (UniProt Q96KQ7).
T1 sequence (whole entry): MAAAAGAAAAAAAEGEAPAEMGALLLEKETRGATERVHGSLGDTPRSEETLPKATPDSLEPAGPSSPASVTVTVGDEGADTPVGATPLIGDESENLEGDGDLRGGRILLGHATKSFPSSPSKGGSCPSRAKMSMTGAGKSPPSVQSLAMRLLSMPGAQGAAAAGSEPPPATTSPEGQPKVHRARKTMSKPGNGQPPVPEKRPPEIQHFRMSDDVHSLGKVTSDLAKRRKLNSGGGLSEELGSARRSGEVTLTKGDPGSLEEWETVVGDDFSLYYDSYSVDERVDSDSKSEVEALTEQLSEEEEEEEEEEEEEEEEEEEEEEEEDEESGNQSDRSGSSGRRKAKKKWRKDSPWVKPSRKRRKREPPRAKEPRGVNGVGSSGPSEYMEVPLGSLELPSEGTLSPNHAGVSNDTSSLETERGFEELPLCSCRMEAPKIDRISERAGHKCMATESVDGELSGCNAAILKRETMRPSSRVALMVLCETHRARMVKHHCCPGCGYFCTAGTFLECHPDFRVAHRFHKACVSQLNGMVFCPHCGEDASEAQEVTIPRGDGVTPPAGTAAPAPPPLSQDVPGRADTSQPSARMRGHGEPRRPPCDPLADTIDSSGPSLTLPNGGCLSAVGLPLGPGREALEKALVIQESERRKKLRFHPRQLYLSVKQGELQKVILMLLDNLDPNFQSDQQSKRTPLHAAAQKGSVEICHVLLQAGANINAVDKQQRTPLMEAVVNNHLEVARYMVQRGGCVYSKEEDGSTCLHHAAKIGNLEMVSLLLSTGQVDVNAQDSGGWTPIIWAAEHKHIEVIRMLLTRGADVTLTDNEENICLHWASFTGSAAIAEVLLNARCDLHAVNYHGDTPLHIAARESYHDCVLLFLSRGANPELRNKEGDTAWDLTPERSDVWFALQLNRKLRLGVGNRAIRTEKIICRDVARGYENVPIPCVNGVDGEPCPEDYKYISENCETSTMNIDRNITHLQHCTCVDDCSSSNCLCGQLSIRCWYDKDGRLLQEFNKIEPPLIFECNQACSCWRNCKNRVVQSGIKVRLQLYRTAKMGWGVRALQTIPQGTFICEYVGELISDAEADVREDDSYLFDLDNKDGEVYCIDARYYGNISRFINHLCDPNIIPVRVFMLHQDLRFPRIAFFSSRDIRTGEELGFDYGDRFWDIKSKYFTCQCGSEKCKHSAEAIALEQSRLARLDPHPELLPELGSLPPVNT
Description: Inhibition of G9a in human PC-3 cells assessed as effect on H3k4me2 levels at 0.3 to 3 uM after 72 hrs by Western blot analysis. The class given is cell-based. The conditions noted are these: dose 0.3-3 µM. A digest of the protocol: (§1)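 PC-3 prostate cells incubated with DMSO, 0.3 or 3 μM compound for 72 h. Lysates probed by western blot with antibodies to H3K9me2, H3K4me2, H3K4me3, H3K9me3, H4K20me1, H4K20me3, H3K36me2 and H3K27me3.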
(A western blot detects proteins with antibodies after separation by electrophoresis.)

Data set [2] deals with T1, Histone-lysine N-methyltransferase EHMT2 (Homo sapiens). The data set is described as follows: Inhibition of G9a in human PC-3 cells assessed as effect on H4k20me1 levels at 0.3 to 3 uM after 72 hrs by Western blot analysis. The class given is cell-based. The conditions noted are these: dose 0.3-3 µM. The method, boiled down:
as §1

Data set [3] shares this target. Description: Inhibition of G9a in human PC-3 cells assessed as effect on H4k20me3 levels at 0.3 to 3 uM after 72 hrs by Western blot analysis. The conditions noted are these: dose 0.3-3 µM. The class given is cell-based. The method, boiled down: as §1
For data set [4] the target is unchanged. The data set is described as follows: Inhibition of G9a in human PC-3 cells assessed as effect on H3k36me2 levels at 0.3 to 3 uM after 72 hrs by Western blot analysis. The data set is classed as cell-based. The conditions noted are these: dose 0.3-3 µM. A digest of the protocol:
as §1

Data set [5] shares this target. The data set is described as follows: Inhibition of G9a in human PC-3 cells assessed as effect on H3k27me3 levels at 0.3 to 3 uM after 72 hrs by Western blot analysis. The class given is cell-based. The conditions noted are these: dose 0.3-3 µM. A digest of the protocol:
as §1

Data set [6] deals with MDA-MB-231. Description: Antiproliferative activity against human MDA-MB-231 cells assessed as effect on colony formation at 0.1 to 10 uM after 14 days by crystal violet staining based clonogenic assay. The data set is classed as functional, cell-based. The conditions noted are these: dose 0.1-10 µM, time 14.0 day. A digest of the protocol:
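Clonogenic assay: 500 live cells per well were seeded into six-well plates in drug-free medium. Compound diluted in culture medium was added 24 h later. Cells were cultured at 37°C, then fixed and stained with 0.2% crystal violet. Colonies were counted on an automated colony counter.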

In data set [7] the test system is HT-1080. Description: Antiproliferative activity against human HT-1080 cells upto 10 uM after 2 days by Cell-Titer-Glo assay. The class given is functional, cell-based. The conditions noted are these: time 2.0 day. The method, boiled down:
(§2)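 ATCC tumor lines were grown in their recommended media with 10% FBS and STR-authenticated. Cells were exposed to compound for the stated number of days. Viable cells were read by CellTiter-Glo endpoint. Inhibition was the ratio of treated to untreated wells, with cell-free wells set as 100% inhibition. The EC50 was taken from the dose response.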

Data set [8] in a line: Cytotoxicity against human PBMC cells assessed as effect on cell viability after 48 hrs by Cell-titerGlo assay. The data set is classed as toxicity, cell-based. A digest of the protocol: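 PBMCs from two human donors were pooled and grown in AIM-V medium. Cells were treated with compound for 48 h. Viability was read by CellTiter-Glo endpoint.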
For data set [9], the system named is MV4-11. The data set is described as follows: Inhibition of cell viability in human MV4-11 cells after 14 days by trypan blue exclusion assay. The class given is functional, cell-based. The conditions noted are these: time 14.0 day. A digest of the protocol:
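MV4;11 cells treated 14 days with compound over a concentration range. Viability scored by trypan blue exclusion; parallel proliferation read by CellTiter-Glo.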

Data set [10] has as its system Mus musculus. Description: Decrease in H3K9me2 level in SCID/beige mouse tumor xenografted with human MV4-11 cells at 30 mg/kg/day via osmotic-mini pump for 7 days by alphaLisa assay. The class given is functional, organism-based. The conditions noted are these: Neoplasm, time 7.0 day. The method, boiled down: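 Female SCID-beige mice, 6–8 weeks old, received 5 x 10^6 MV4;11 cells in 50% Matrigel subcutaneously in the flank. At about 200 mm3, compound was given at 30 mg/kg/day by osmotic mini-pump in 98% PEG-400/2% Tween-80. In the PK/PD arm, tumors were harvested at the stated day and H3K9me2 was measured by AlphaLISA relative to vehicle.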
In general terms: In xenograft studies the graft and the host belong to different species.

Data set [11] can be described thus: Drug level in SCID/beige mouse plasma xenografted with human MV4-11 cells at 30 mg/kg/day via osmotic-mini pump. The data set is classed as ADME, organism-based. The conditions noted are these: in vivo. A digest of the protocol:
(§3)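 Tumor-bearing SCID-beige female mice (6–8 wk) with subcutaneous flank MV4;11 xenografts (5 x 10^6 cells in 50% Matrigel, grown to ~200 mm3). Compound given by osmotic mini-pump at 30 mg/kg/day in 98% PEG-400/2% Tween-80. Separate PK/PD arm sacrificed after 2, 7 and 14 days of treatment; plasma and tissues collected and analyzed for drug levels.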

Data set [12] is described as follows: Drug level in SCID/beige mouse liver xenografted with human MV4-11 cells at 30 mg/kg/day via osmotic-mini pump. The class given is ADME, organism-based. The conditions noted are these: in vivo. A digest of the protocol: as §3
The subject of data set [13] is HL-60 (human). The data set is described as follows: Induction of cell cycle arrest in human HL-60 cells assessed as increase in G1 phase cells after 4 days by propidium iodide staining based flow cytometry. The conditions noted are these: time 4.0 day.
The subject of data set [14] is HT-1080. The data set is described as follows: Antiproliferative activity against human HT-1080 cells after 2 days by Cell-Titer-Glo assay. The class given is functional, cell-based. The conditions noted are these: HT-1080, 48 h. A digest of the protocol: as §2

As for `COc1cc2c(cc1OCCCN1CCCC1)N=C(N)C21CCC1`, the inhibition result in [1], in data set [2], in data set [3], in data set [4] and in [5] was “inactive” each time. In addition, the outcome in data set [6] and in data set [7] was inactive. The Activity result in [8] is listed as “Non-Toxic”. Besides, the inhibition result in data set [9] and in data set [10] was “Active” each time. The Drug uptake result in data set [11] and in data set [12] was “Active” in each case. Besides, the outcome in [13] was Active.
In general, EC50 refers to the concentration that produces a half-maximal response. Low values mean higher potency in that assay, high ones lower potency in that assay. As for `COc1cc2c(NC3CCN(C(C)C)CC3)nc(C3CCCCC3)nc2cc1OCCCN1CCCC1`, it took 1400 nM to reach a half-maximal effect in data set [14] (EC50). This lies in the single-digit micromolar range.
